Holding throughout (format): functional, organism-based
In assay [1] the test system is Mycobacterium tuberculosis. The assay can be described thus: Ability to inhibit 100%growth against Mycobacterium tuberculosis H37Rv in Youman's medium. The procedure, abridged: (§1)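 M. tuberculosis H37Rv was kept on Petrik's solid medium. A 3-mm loopful of a 14-day culture grown in Youman's medium was floated on 5.0 mL of Youman's (nonprotein) medium holding a range of compound concentrations diluted from stocks. Controls held medium or ethylene glycol. Tubes were sealed with paraffin and held at 37 °C. Growth was compared with controls weekly and scored at 21 days, in triplicate.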

The subject of assay [2] is Mycobacterium tuberculosis. The assay can be described thus: Ability to inhibit 100%growth against Mycobacterium tuberculosis H37Rv in Youman's medium with 10% bovine serum. In short, it runs like this:
(§2)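 H37Rv from a 14-day Youman's culture was inoculated as a loopful floated on Youman's medium with 10% (v/v) freshly prepared bovine serum. The medium held a range of compound concentrations. Controls held medium or ethylene glycol. Tubes were sealed and held at 37 °C. Growth was compared with controls and scored at 21 days.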

For assay [3], the system named is Mycobacterium tuberculosis. The assay can be described thus: Ability to inhibit partial growth (50+/-10%) against Mycobacterium tuberculosis H37Rv in Youman's medium. The procedure, abridged: as §1
The subject of assay [4] is Mycobacterium tuberculosis. The assay can be described thus: Ability to inhibit partial growth (50+/-10%) against Mycobacterium tuberculosis H37Rv in Youman's medium with 10% bovine serum. The procedure, abridged: as §2
The test system of assay [5] is Mycobacterium tuberculosis. The assay can be described thus: Ability to inhibit 100% growth against Mycobacterium tuberculosis strain no :14029. The procedure, abridged:
(§3)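 Clinical isolates (INH-resistant nos. 22443 and 312; streptomycin-resistant no. 14029) were kept on Lowenstein-Jensen or Petrik's medium, then moved to Youman's medium. 14-day cultures were inoculated into tubes holding a range of compound concentrations in Youman's medium. Controls held medium, ethylene glycol, INH and streptomycin. Tubes were sealed with paraffin and held at 37 °C for 4 weeks. Growth was compared with controls weekly and scored at 28 days, in triplicate.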

Assay [6] concerns Mycobacterium tuberculosis. The assay can be described thus: Ability to inhibit partial growth (50+/-10%) against Mycobacterium tuberculosis strain no: 14029 in Youman's medium. In short, it runs like this:
as §3

The subject of assay [7] is Mycobacterium tuberculosis. The assay can be described thus: Ability to inhibit 100%growth against Mycobacterium tuberculosis strain no: 22443 in Youman's medium. The procedure, abridged: as §3
In assay [8] the test system is Mycobacterium tuberculosis. The assay can be described thus: Ability to inhibit 100%growth against Mycobacterium tuberculosis strain no: 312 in Youman's medium. In short, it runs like this:
as §3

Assay [9] has as its system Mycobacterium tuberculosis. The assay can be described thus: Ability to inhibit partial growth (50+/-10%) against Mycobacterium tuberculosis strain no: 22443 in Youman's medium. In short, it runs like this:
as §3

In assay [10] the test system is Mycobacterium tuberculosis. The assay can be described thus: Ability to inhibit partial growth (50+/-10%) against Mycobacterium tuberculosis strain no: 312 in Youman's medium. The procedure, abridged:
as §3

`CC(CC(=O)NN)Nc1ccc2ccccc2c1` (stereo unspecified): the Concentration came to 10 µg/mL in [1], 100 µg/mL in [2], 5 µg/mL in assay [3] and 50 µg/mL in assay [4].
On the same counts, the results for `O=C(CNc1ccc2ccccc2c1)N/N=C/c1ccncc1` are 1 µg/mL, 100 µg/mL, 0.5 µg/mL and 10 µg/mL.
Consider `CC(Nc1ccc2ccccc2c1)C(=O)NN` (stereo unspecified), for which the Concentration in assay [1] is 1 µg/mL; in [2] it was 50 µg/mL; in [3] it was 0.5 µg/mL; in assay [4], 10 µg/mL.
On the same counts, the results for `CN(CC(=O)NN)c1ccc2ccccc2c1` are 10 µg/mL, 50 µg/mL, 2 µg/mL and 10 µg/mL.
Regarding `NNC(=O)CNc1ccc2ccccc2c1`, the Concentration in assay [1] was 1 µg/mL; in assay [2], 50 µg/mL; in assay [3] it was 0.5 µg/mL; in assay [4] it was 10 µg/mL.
On the same counts, the results for `CN(CC(=O)N/N=C/c1ccncc1)c1ccc2ccccc2c1` are 10 µg/mL, 100 µg/mL, 1 µg/mL and 10 µg/mL.
`CN[C@@H]1[C@H](O[C@H]2[C@H](O[C@H]3[C@H](O)[C@@H](O)[C@H](N=C(N)N)[C@@H](O)[C@@H]3N=C(N)N)O[C@@H](C)[C@]2(O)C=O)O[C@@H](CO)[C@H](O)[C@H]1O`: the values for the Concentration in assay [5] and in [6] were 2500 µg/mL and 1000 µg/mL, respectively.
On to `O=C(O)CNc1ccc2ncccc2c1`, for which the Concentration was found to be 100 µg/mL in assay [1], 100 µg/mL in [2], 10 µg/mL in assay [3] and 50 µg/mL in assay [4].
In the case of `COc1ccc2cc(NC(C)C(=O)NN)ccc2c1` (stereo unspecified), the Concentration in assay [1] is 50 µg/mL; in assay [2], 100 µg/mL; in [3], 10 µg/mL; in assay [4] it was 50 µg/mL.
With `COc1ccc2cc(NCC(=O)NN)ccc2c1`, the Concentration was 10 µg/mL in assay [1], 50 µg/mL in [2], 5 µg/mL in assay [3] and 10 µg/mL in assay [4].
Consider `CC(CC(=O)NN)Nc1ccc2ncccc2c1` (stereo unspecified), for which the Concentration in [1] stood at 100 µg/mL; in assay [2], 150 µg/mL; in assay [3] it was 50 µg/mL; in assay [4], 100 µg/mL.
For the compound `O=C(O)CNc1ccc2ccccc2c1`, the results for the Concentration in assay [1] and in assay [3] were 1000 µg/mL and 100 µg/mL, respectively.
On to `NNC(=O)c1ccncc1`, for which the Concentration turned out to be 1 µg/mL in assay [1]; 1 µg/mL in [2]; 150 µg/mL in assay [7]; 100 µg/mL in [8]; 0.1 µg/mL in [3]; 0.5 µg/mL in assay [4]. The Concentration was found to be 100 µg/mL in assay [9] and 50 µg/mL in assay [10].
For the compound `NNC(=O)CNc1ccc2ncccc2c1`, the Concentration was 100 µg/mL in [1], 100 µg/mL in assay [2], 25 µg/mL in assay [3] and 50 µg/mL in [4].
